These results are taken from ChEMBL document CHEMBL4513216, “Probing the Open Global Health Chemical Diversity Library for Multistage-Active Starting Points for Next-Generation Antimalarials” (ACS Infect Dis, 2020).

The nature of this series: Toxicity liver stage against HepG2, at 10uM. More on the design: test concentration 10 uM, cell line HepG2-A16-CD81EGFP. The note with it: human, HepG2-A16-CD81EGFP cells; read-out: INHIBITION
The series is classed as cell-based. Put shortly:
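Uninfected HepG2-A16-CD81EGFP cells, 3 × 10^3 per well, 1536-well, plated on prespotted compound at 10 μM final, parasite-free screening media added to match infected plates; puromycin 10 μM positive, DMSO 0.5% negative; run in parallel with 48 h PbLuc assay at 37 °C, 5% CO2; viability by CellTiter-Glo luminescence, normalized to controls.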
Turning to `Cc1nn(C(C)C)c(C)c1NC(=O)c1cccnc1`, the cytotoxicity at 10 µM was -1.57%.
On to `Cc1cc(C)n(C2CCCN(C(=O)c3cccc4c3OCO4)C2)n1` (configuration not stated), for which the cytotoxicity at 10 µM was -3.88%.
As to `Cc1ncncc1C(=O)NCCN1CCC(C)CC1`, the cytotoxicity at 10 µM is -8.76%.
As for `CCn1cc(CN2CCCN(C(=O)C3(C#N)CCCCC3)CC2)cn1`, the cytotoxicity at 10 µM was -53.5%.
With `COc1ccsc1C(=O)NC1CCN(c2ccc(C#N)cc2)CC1`, the cytotoxicity at 10 µM was -1.03%.
For the compound `CCC(CC)c1cc(CNC(=O)N2CCOC(C)C2)on1` (configuration not stated), the cytotoxicity at 10 µM was 0.433%.
For `CCS(=O)(=O)N1CCC(c2nccn2Cc2ccncc2)CC1`, the cytotoxicity at 10 µM is -4%.
Consider `COc1ccc(C)cc1C(C(=O)O)N1CCN(Cc2ccccn2)CC1` (configuration not stated), for which the cytotoxicity at 10 µM came to 4.4%.
In the case of `CC(Cn1cccn1)NC(=O)NCc1ccccn1` (configuration not stated), the cytotoxicity at 10 µM stood at 6.79%.
On to `CCc1noc(C)c1C(=O)N1CCCCC1Cn1cc(C)cn1` (configuration not stated), for which the cytotoxicity at 10 µM is 10.8%.
`COCC(=O)N1CCC(c2nc3ccc(-c4ccncc4)cn3n2)CC1`: the cytotoxicity at 10 µM amounted to 10.2%.
Consider `CC(C)(O)CN1CCN(C(=O)c2cccn2Cc2ccncc2)CC1`, for which the cytotoxicity at 10 µM is -2.59%.
Consider `OCCOc1ccc(NCc2cccnc2)cn1`, for which the cytotoxicity at 10 µM was found to be 1.04%.
The same measure for `CC(=O)NCCOc1c(C)cccc1C`: -2.33%; for `COCC1(C(=O)N2CCC(c3nccn3CC3CC3)CC2)CCC1`: 4.5%; for `O=C(COc1ccccc1F)NCCC(O)c1ccco1` (configuration not stated): -4.18%.
For `CCc1noc(C2CCCCN2C(=O)c2ccccc2)n1` (configuration not stated), the cytotoxicity at 10 µM is -2.38%.
The result for `NC(=O)NC(=O)CCn1ccc(-c2ccc(F)cc2)n1` reads 4.19%; that for `Cc1c[nH]c(C2CCCN(Cc3ccccc3C(=O)O)C2)n1` (configuration not stated), -3.3%.
For the compound `CC(=O)N(Cc1ncc(C)o1)C1CCN(CCCc2cnn(C)c2)C1` (configuration not stated), the cytotoxicity at 10 µM worked out at 8.11%.
Regarding `c1ncn(CC2CN(Cc3nc(-c4ccsc4)no3)CCO2)n1` (configuration not stated), the cytotoxicity at 10 µM was -4.72%.
With `Cn1ccnc1CN1CCCN(C(=O)c2cccc(CC#N)c2)CC1`, the cytotoxicity at 10 µM was -2.13%.
With `Cc1ccc(C(=O)N2C[C@H]3CN(Cc4csc(C)n4)C[C@H]3C2)cn1`, the cytotoxicity at 10 µM was -143%.
For the compound `CCNC(=O)[C@@H]1CCCN1C1(C(=O)NC)CCCCC1`, the cytotoxicity at 10 µM amounted to 5.09%.
With `Cc1cccc(OC2CCN(Cc3ncc[nH]3)CC2)c1`, the cytotoxicity at 10 µM is -7.15%.
Take `CCn1ccnc1CN1CCN(CC(O)c2ccco2)CC1` (configuration not stated): the cytotoxicity at 10 µM was -4.57%.
As for `O=c1[nH]c(COc2ccc(Cl)cc2)nc2c1CCNC2`, the cytotoxicity at 10 µM stood at 6.6%.
Turning to `CN1CC(=O)N(c2ccsc2)CC12CCN(Cc1cnn(C)c1)C2` (configuration not stated), the cytotoxicity at 10 µM stood at 0.0218%.
Consider `CS(=O)(=O)N1CCCC(Cc2ccnc(Nc3ccccn3)c2)C1` (configuration not stated), for which the cytotoxicity at 10 µM came to 5.46%.
The result for `Cc1cccc(OC2CCN(c3ccc(C#N)cn3)CC2)n1` reads 15.5%; that for `CSc1ccc(NS(=O)(=O)c2cnn(C)c2)cn1`, -4.69%; that for `Cc1nn(C)c2c(N(C)Cc3cccs3)nc(C3CC3)nc12`, -126%.
The result for `CCc1nc2n(n1)CC(NCc1noc(-c3ccccc3)n1)CC2` (configuration not stated) reads -10.6%.
Regarding `CCOc1ncccc1CNC(=O)N1CCCC1c1ccncc1` (configuration not stated), the cytotoxicity at 10 µM was found to be 21.2%.
For the compound `O=C(COCCOc1ccccc1)N1CCCC(n2ccnc2)C1` (configuration not stated), the cytotoxicity at 10 µM is -19.6%.
The same measure for `Cc1nc(C)n(CC2CCCN(CC3CCCCC3)C2)n1` (configuration not stated): 2.04%; for `COc1ccc(CNCCc2cc(F)cc3c2OCOC3)cc1OC`: -6.9%.
The result for `CN1CSC[C@H]1C(=O)N1CCC(CCc2ccccc2)CC1` reads 3.23%.
The result for `CNC(=O)c1ccc(C(=O)N2CCCC(n3nc(C)cc3C)C2)cn1` (configuration not stated) reads -5.61%; that for `Cc1cc(C(=O)N2CCCC(c3nccn3Cc3cscn3)C2)on1` (configuration not stated), -1.32%.
For the compound `Cc1cnn(CC2CCCN2C(=O)CCc2ccsc2)c1` (configuration not stated), the cytotoxicity at 10 µM was -1.64%.
Regarding `Cc1cc(C)cc(CNc2ccc(C(=O)NC(C)CO)cc2)c1` (configuration not stated), the cytotoxicity at 10 µM is -5.48%.
The same measure for `CC(=O)Nc1nc(C(=O)NCCOc2ccccc2)cs1`: 6.11%; for `COc1ccccc1OC1CCN(c2nccc(N)n2)CC1`: 9.28%; for `CSc1ccc(-c2nc(CN3CCC(C(N)=O)CC3)c(C)o2)cc1`: 4.58%.
The same measure for `CC(C)CS(=O)(=O)N1CCC2(CN(c3cccc(F)c3)C(=O)CN2C)C1` (configuration not stated): -75.2%; for `Cc1noc(C)c1CN1CC2(CCN(C(=O)c3ccoc3C)C2)CC1=O` (configuration not stated): 7.78%.
In the case of `CC1CCN(C(=O)c2cn(-c3cc(N4CCSCC4)ncn3)cn2)CC1`, the cytotoxicity at 10 µM was -3.75%.
With `Cc1cc(C2CCCN(C(=O)Cc3csc(C(C)C)n3)C2)n[nH]1` (configuration not stated), the cytotoxicity at 10 µM was -7.27%.
Turning to `CCN(Cc1ccc2c(c1)OCO2)C(=O)NCc1nc(C)cs1`, the cytotoxicity at 10 µM came to 7.47%.
The same measure for `O=C(c1ccc[nH]1)N1CCc2onc(COc3cccnc3)c2C1`: -62.6%; for `CCC(C)(C)NC(=O)Cn1nc(C)nc1-c1ccccc1`: -15.4%; for `O=C(NCc1ccc2c(c1)CCCO2)C1CNCCO1` (configuration not stated): -7.49%.
For `O=C([C@H]1CCCO1)N1CCN(CCn2cccn2)c2ncccc2C1`, the cytotoxicity at 10 µM was -106%.
The same measure for `COc1ccc2[nH]c(=O)c(CN(C)C(C)c3ccccn3)cc2c1` (configuration not stated): 2.76%; for `CCSc1ncc(-c2cc(C3CCC3)nc(N)c2C#N)cn1`: 6.67%.
The same measure for `Cc1ncc(CN2CCCC(c3cc(C(N)=O)[nH]n3)C2)s1` (configuration not stated): -27.7%; for `CCS(=O)(=O)N(C)C1CCN(C(=O)c2ccc(C)c(C)c2)CC1`: -2.76%; for `O=C(CC1CC1)N1CCC2(CC1)CN(c1ccsc1)C(=O)CO2`: -73.1%.
In the case of `Cc1ccc(Cn2cc(C)c(N)n2)cc1`, the cytotoxicity at 10 µM is -0.751%.
As to `CC1CCN(c2cc(CCC3CCCN3)ncn2)CC1` (configuration not stated), the cytotoxicity at 10 µM was -14.6%.
For the compound `CCS(=O)(=O)N1Cc2nccn2CC(CN2CCCC2)C1` (configuration not stated), the cytotoxicity at 10 µM was -124%.
On to `Cc1ccccc1C(C(=O)NCCSC(C)C)N(C)C` (configuration not stated), for which the cytotoxicity at 10 µM amounted to 9.38%.
As for `COC(=O)C(CO)NC(=O)c1cn(Cc2ccccc2F)nn1` (configuration not stated), the cytotoxicity at 10 µM was -1.14%.
The result for `Cc1cn2c(n1)CCC(NC(=O)CNS(C)(=O)=O)C2` (configuration not stated) reads -9.84%; that for `CN1C[C@@H](F)[C@@H](OCc2nc3ccccc3[nH]2)C1`, 5.34%; that for `Cc1cc(CN2C[C@@H]3COC[C@]3(CNC(=O)c3ccsc3)C2)no1`, 1.41%.
Turning to `CCC(C)NC(=O)c1cc(S(=O)(=O)N(C)C)c(C)s1` (configuration not stated), the cytotoxicity at 10 µM is -2.75%.
For `Cc1ccc(C(=O)NS(=O)(=O)c2ccccc2F)c(=O)[nH]1`, the cytotoxicity at 10 µM was -5.53%.
On to `COc1cccc2ccc(CN3CCN(c4ncccc4C)CC3)nc12`, for which the cytotoxicity at 10 µM was -5.21%.
Regarding `CN(C(=O)C1CCN(Cc2cnc3ccccn23)CC1)c1ccccc1`, the cytotoxicity at 10 µM worked out at 38.9%.
In the case of `Cc1ncc(CN2CCOC(c3ccc(-c4cnn(C)c4)cn3)C2)s1` (configuration not stated), the cytotoxicity at 10 µM is -23%.
With `Cc1cc(CN2CCC(CNS(=O)(=O)c3ccc(Br)s3)CC2)c(C)o1`, the cytotoxicity at 10 µM is -2.72%.
Turning to `CC(=O)N1CCC2(CCCN(C(=O)c3ccc(Cl)c(C(F)(F)F)c3)C2)C1` (configuration not stated), the cytotoxicity at 10 µM was -81.8%.
Turning to `O=C(NC1(c2nnn(CC3CCCO3)n2)CCCC1)c1ccccc1` (configuration not stated), the cytotoxicity at 10 µM was 13.2%.
The same measure for `CN(C)CC(=O)N1CC[C@H]2OCC[C@@]2(COCC2CC2)C1`: 0.165%.
Turning to `O=C(NS(=O)(=O)c1cnn(-c2ccccc2F)c1)c1ccoc1`, the cytotoxicity at 10 µM is -5.2%.
In the case of `O=C(CCCn1ccnc1)NC1CCCN(c2ccccc2Cl)C1` (configuration not stated), the cytotoxicity at 10 µM was determined as 4.86%.
On to `CC(NC(=O)Nc1cc(F)ccc1N1CCCCC1)c1nncn1C` (configuration not stated), for which the cytotoxicity at 10 µM is -3.36%.
For the compound `Cc1cc(C)nc(N2CCN(C(=O)c3ccc(C4CCCO4)s3)CC2)n1` (configuration not stated), the cytotoxicity at 10 µM turned out to be 9.07%.
`CC[C@H](C)[C@H](N)C(=O)N1CC(=O)c2sc(NC3CCCCC3)nc2C1`: the cytotoxicity at 10 µM was -13.7%.
With `Cc1cc(NCCNc2ccc(C#N)cn2)nc(C)n1`, the cytotoxicity at 10 µM is 4.42%.
On to `Cc1[nH]ccc1C(=O)N1CCOCC12CCCC2`, for which the cytotoxicity at 10 µM stood at 4.14%.
The same measure for `CS(=O)(=O)N1CCC(Cc2cnc(Br)cn2)C1` (configuration not stated): 14.5%; for `COCCCC1(C(=O)O)CCCN(C(=O)c2ccc(Cl)cc2F)C1` (configuration not stated): -0.37%; for `Cc1csc(CNC(=O)NCC(O)c2ccc(F)c(F)c2)n1` (configuration not stated): 2.51%.
As to `CC(C)CCC(=O)Nc1ncn(CC(=O)N2CCCCCC2)n1`, the cytotoxicity at 10 µM came out at 1.17%.
Turning to `CN(C)C(=O)NC[C@@H]1OC[C@H]2CN(Cc3cccc(F)c3)CC[C@H]21`, the cytotoxicity at 10 µM stood at 4.93%.
For the compound `CCOC(=O)[C@]12CCCN(Cc3cccs3)C[C@H]1CN(C(C)=O)C2`, the cytotoxicity at 10 µM is 4.13%.
On to `CN(C)C[C@@H]1C[C@@H]2CN(c3ncc(F)cn3)CC[C@@H]2N1C`, for which the cytotoxicity at 10 µM stood at 4.53%.
The same measure for `Cc1ccsc1S(=O)(=O)N1CCc2c(c(C(=O)O)nn2CC2CC2)C1`: -0.714%; for `CC(C)N(Cc1ccccn1)C(=O)CN(C)C(=O)c1cccs1`: 2.31%.
With `Fc1cnc(N2CCCC3(CCN(c4ncccn4)C3)C2)nc1` (configuration not stated), the cytotoxicity at 10 µM is -113%.
Turning to `O=C(NCCN1CCNC1=O)c1cc(-c2ccc(O)cc2)n[nH]1`, the cytotoxicity at 10 µM turned out to be 6.27%.
`CC(C)(C)n1ncc2c1NC(=O)CC2c1ccccc1` (configuration not stated): the cytotoxicity at 10 µM was found to be 19.2%.
Take `CCc1nc(CN(C)C2CCN(CCn3cccn3)C2)no1` (configuration not stated): the cytotoxicity at 10 µM is -2.21%.
Consider `C1CC1c1nsc(N2CCN(C3CC3)CC2)n1`, for which the cytotoxicity at 10 µM was -16.4%.
